Measured values from ChEMBL document CHEMBL3860041, “Synthesis, biological evaluation and molecular modeling study of some new methoxylated 2-benzylthio-quinazoline-4(3H)-ones as nonclassical antifolates” (Bioorg Med Chem Lett, 2016).

What was measured:
Assay type in all cases: functional
[1] = Growth inhibition of human M14 cells at 10 uM after 48 hrs by SRB assay relative to control; conditions: M14, 48 h, read-out: GI
In short: (§1)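 NCI 60-cell-line panel, nine tumor subpanels; compounds tested at a single dose of 10 μM in the primary screen.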

[2] = Growth inhibition of human MDA-MB-468 cells at 10 uM after 48 hrs by SRB assay relative to control; conditions: MDA-MB-468, 48 h, read-out: GI; in short: as §1
[3] = Growth inhibition of human MOLT4 cells at 10 uM after 48 hrs by SRB assay relative to control; conditions: MOLT-4, 48 h, read-out: GI; in short: as §1
[4] = Growth inhibition of human breast cancer cells after 48 hrs by SRB assay; conditions: Cancer cell lines
In short: (§2)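 Follow-up NCI panel testing over a 5-log dose range for each cell line. GI50, TGI and LC50 were monitored, with 5-fluorouracil run as the positive control. Values are grouped by tumour subpanel.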

[5] = Growth inhibition of human HOP92 cells at 10 uM after 48 hrs by SRB assay relative to control; conditions: HOP-92, 48 h, read-out: GI; in short: as §1
[6] = Growth inhibition of human MCF7 cells at 10 uM after 48 hrs by SRB assay relative to control; conditions: MCF7, 48 h, read-out: GI; in short: as §1
[7] = Growth inhibition of human IGROV1 cells at 10 uM after 48 hrs by SRB assay relative to control; conditions: IGROV-1, 48 h, read-out: GI; in short: as §1
[8] = Growth inhibition of human 786-0 cells at 10 uM after 48 hrs by SRB assay relative to control; conditions: 786-0, 48 h, read-out: GI; in short: as §1
[9] = Growth inhibition of human HT-29 cells at 10 uM after 48 hrs by SRB assay relative to control; conditions: HT-29, 48 h, read-out: GI; in short: as §1
[10] = Growth inhibition of human SK-MEL-5 cells at 10 uM after 48 hrs by SRB assay relative to control; conditions: SK-MEL-5, 48 h, read-out: GI
In short: (§3)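 Primary screen across the full NCI 60 human tumour cell line panel, which covers nine tumour subpanels. A single dose of 10 μM was applied to each line, and growth was recorded for each cell line.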

[11] = Growth inhibition of human OVCAR8 cells at 10 uM after 48 hrs by SRB assay relative to control; conditions: OVCAR-8, 48 h, read-out: GI; in short: as §1
[12] = Growth inhibition of human MDA-MB-231 cells at 10 uM after 48 hrs by SRB assay relative to control; conditions: MDA-MB-231, 48 h, read-out: GI; in short: as §1
[13] = Growth inhibition of human HL-60(TB) cells at 10 uM after 48 hrs by SRB assay relative to control; conditions: HL-60, 48 h, read-out: GI
In short: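 NCI disease-oriented human tumour cell line screen: primary single-dose assay at 10 μM across the full 60-cell-line panel spanning nine tumour subpanels.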

Cancer cell lines [14] = experiment: Potency index, ratio of 5-fluorouracil GI50 to compound GI50 for human renal cancer cells
In short: (§4)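 GI50 for each cell line came from NCI panel testing over a 5-log dose range, with 5-fluorouracil tested alongside as the reference drug. The index relates the 5-fluorouracil GI50 to the compound GI50 within each tumour subpanel.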

[15] = Growth inhibition of human UO31 cells at 10 uM after 48 hrs by SRB assay relative to control; conditions: UO-31, 48 h, read-out: GI; in short: as §3
[16] = Growth inhibition of human HCT15 cells at 10 uM after 48 hrs by SRB assay relative to control; conditions: HCT-15, 48 h, read-out: GI; in short: as §1
[17] = Growth inhibition of human HOP62 cells at 10 uM after 48 hrs by SRB assay relative to control; conditions: HOP-62, 48 h, read-out: GI; in short: as §1
[18] = Growth inhibition of human SF295 cells at 10 uM after 48 hrs by SRB assay relative to control; conditions: SF-295, 48 h, read-out: GI; in short: as §1
[19] = Growth inhibition of human renal cancer cells after 48 hrs by SRB assay; conditions: Cancer cell lines; in short: as §2
[20] = Growth inhibition of human OVCAR4 cells at 10 uM after 48 hrs by SRB assay relative to control; conditions: OVCAR-4, 48 h, read-out: GI; in short: as §1
Cancer cell lines [21] = experiment: Potency index, ratio of 5-fluorouracil GI50 to compound GI50 for human ovarian cancer cells; in short: as §4
[22] = Growth inhibition of human A549 cells at 10 uM after 48 hrs by SRB assay relative to control; conditions: A549, 48 h, read-out: GI; in short: as §1
[23] = Growth inhibition of human OVCAR5 cells at 10 uM after 48 hrs by SRB assay relative to control; conditions: OVCAR-5, 48 h, read-out: GI; in short: as §1
[24] = Growth inhibition of human SNB75 cells at 10 uM after 48 hrs by SRB assay relative to control; conditions: SNB-75, 48 h, read-out: GI; in short: as §3
[25] = Growth inhibition of human KM12 cells at 10 uM after 48 hrs by SRB assay relative to control; conditions: KM12, 48 h, read-out: GI; in short: as §1
[26] = Growth inhibition of human SKOV3 cells at 10 uM after 48 hrs by SRB assay relative to control; conditions: SK-OV-3, 48 h, read-out: GI; in short: as §3
[27] = Growth inhibition of human colon cancer cells after 48 hrs by SRB assay; conditions: Cancer cell lines; in short: as §2
[28] = Growth inhibition of human RPMI8226 cells at 10 uM after 48 hrs by SRB assay relative to control; conditions: RPMI-8226, 48 h, read-out: GI; in short: as §1
[29] = Growth inhibition of human prostate cancer cells after 48 hrs by SRB assay; conditions: Cancer cell lines; in short: as §2
[30] = Growth inhibition of human COLO205 cells at 10 uM after 48 hrs by SRB assay relative to control; conditions: COLO 205, 48 h, read-out: GI; in short: as §1
[31] = Growth inhibition of human non-small cell lung cancer cells after 48 hrs by SRB assay; conditions: Cancer cell lines; in short: as §2
[32] = Growth inhibition of human NCI-H522 cells at 10 uM after 48 hrs by SRB assay relative to control; conditions: NCI-H522, 48 h, read-out: GI; in short: as §1
[33] = Growth inhibition of human SF268 cells at 10 uM after 48 hrs by SRB assay relative to control; conditions: SF-268, 48 h, read-out: GI; in short: as §1
Cancer cell lines [34] = experiment: Potency index, ratio of 5-fluorouracil GI50 to compound GI50 for human CNS cancer cells; in short: as §4
[35] = Growth inhibition of human melanoma cells after 48 hrs by SRB assay; conditions: Melanoma cell; in short: as §2
[36] = Growth inhibition of human SR cells at 10 uM after 48 hrs by SRB assay relative to control; conditions: read-out: GI; in short: as §3

COc1ccc(-n2c(SCc3cc(OC)c(OC)c(OC)c3)nc3ccc(C)cc3c2=O)cc1
inhibition of growth at 10 µM [1]: 46.2%
inhibition of growth at 10 µM [2]: 53.2%
inhibition of growth at 10 µM [3]: 44%
GI50 [4]: 5.3 µM
LC50 [4]: > 100 µM
TGI [4]: 91.4 µM
inhibition of growth at 10 µM [5]: < 10%
inhibition of growth at 10 µM [6]: 75.2%
inhibition of growth at 10 µM [7]: 38%
inhibition of growth at 10 µM [8]: 15.9%
inhibition of growth at 10 µM [9]: 78.1%
inhibition of growth at 10 µM [10]: 45.2%
inhibition of growth at 10 µM [11]: 15.8%
inhibition of growth at 10 µM [12]: 40.3%
inhibition of growth at 10 µM [13]: 68.9%
RatioGI50 (Cancer cell lines [14]): 2 - 10
inhibition of growth at 10 µM [15]: 52.8%
inhibition of growth at 10 µM [16]: 66.4%
inhibition of growth at 10 µM [17]: 34.8%
inhibition of growth at 10 µM [18]: 48.6%
GI50 [19]: 39.7 µM
LC50 [19]: > 100 µM
TGI [19]: 88.1 µM
inhibition of growth at 10 µM [20]: 32.8%
RatioGI50 (Cancer cell lines [21]): 2 - 10
inhibition of growth at 10 µM [22]: 49%
inhibition of growth at 10 µM [23]: 19.4%
inhibition of growth at 10 µM [24]: 55.6%
inhibition of growth at 10 µM [25]: 64.7%
inhibition of growth at 10 µM [26]: 26.3%
GI50 [27]: 18.2 µM
LC50 [27]: > 100 µM
TGI [27]: > 100 µM
inhibition of growth at 10 µM [28]: < 10%
GI50 [29]: 52.8 µM
LC50 (concentration killing 50% of cells) [29]: > 100 µM
TGI [29]: > 100 µM
inhibition of growth at 10 µM [30]: 67.3%
GI50 [31]: 34.5 µM
LC50 (concentration killing 50% of cells) [31]: > 100 µM
TGI [31]: > 100 µM
inhibition of growth at 10 µM [32]: 60.7%
inhibition of growth at 10 µM [33]: 19.4%
RatioGI50 (Cancer cell lines [34]): 2 - 10
GI50 [35]: 19.7 µM
LC50 [35]: > 100 µM
TGI [35]: 89.4 µM
inhibition of growth at 10 µM [36]: 77%

COc1ccc(CSc2nc3cc(OC)c(OC)cc3c(=O)n2-c2ccc(OC)cc2OC)cc1
inhibition of growth at 10 µM [1]: < 10%
inhibition of growth at 10 µM [2]: 25.7%
inhibition of growth at 10 µM [3]: 20.6%
inhibition of growth at 10 µM [5]: 24.5%
inhibition of growth at 10 µM [6]: 16.9%
inhibition of growth at 10 µM [7]: 14%
inhibition of growth at 10 µM [8]: < 10%
inhibition of growth at 10 µM [9]: 12%
inhibition of growth at 10 µM [10]: 19.5%
inhibition of growth at 10 µM [11]: 10.8%
inhibition of growth at 10 µM [12]: 24.6%
inhibition of growth at 10 µM [13]: < 10%
inhibition of growth at 10 µM [15]: 44.6%
inhibition of growth at 10 µM [16]: 19.4%
inhibition of growth at 10 µM [17]: < 10%
inhibition of growth at 10 µM [18]: 10.4%
inhibition of growth at 10 µM [20]: 16.8%
inhibition of growth at 10 µM [22]: 19.2%
inhibition of growth at 10 µM [23]: < 10%
inhibition of growth at 10 µM [24]: < 10%
inhibition of growth at 10 µM [25]: 21.9%
inhibition of growth at 10 µM [26]: < 10%
inhibition of growth at 10 µM [28]: 36.3%
inhibition of growth at 10 µM [30]: < 10%
inhibition of growth at 10 µM [32]: 31.4%
inhibition of growth at 10 µM [33]: 13.7%
inhibition of growth at 10 µM [36]: 40.6%
